Source: BindingDB's records for doi:10.1021/jm970159v (National Taiwan University, 1998)

Legend:
Histamine H1 receptor = Histamine H1 receptor (Cavia porcellus, UniProt P31389); assay: Compound is evaluated for binding affinity towards Histamine H1 receptor using [3H]pyrilamine in guinea pig lung at 10 uM
How it was run: (§1)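 Single-concentration screen at 10 µM in contract radioligand binding assays. Records whether inhibition of specific radioligand binding stayed below 50%.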

D(3) dopamine receptor = D(3) dopamine receptor (Homo sapiens, UniProt P35462); assay: Compound is evaluated for binding affinity towards recombinant human Dopamine receptor D3 using [3H]spiperone in CHO cells at 10 uM; how it was run: as §1
[1] = biological target: Sigma non-opioid intracellular receptor 1 (Cavia porcellus) (UniProt Q60492); assay: Compound is evaluated for binding affinity towards Sigma receptor using [3H]pentazocine in guinea pig brain
Sigma non-opioid intracellular receptor 1 (Cavia porcellus), sequence (Q60492 whole entry, looked up): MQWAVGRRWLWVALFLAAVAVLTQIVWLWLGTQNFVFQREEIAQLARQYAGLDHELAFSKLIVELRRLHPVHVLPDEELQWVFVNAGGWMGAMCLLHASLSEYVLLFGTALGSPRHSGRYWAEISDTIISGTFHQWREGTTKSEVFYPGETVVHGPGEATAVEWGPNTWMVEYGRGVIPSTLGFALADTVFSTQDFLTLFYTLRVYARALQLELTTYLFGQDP

Histamine H1 receptor, sequence (P31389 whole entry): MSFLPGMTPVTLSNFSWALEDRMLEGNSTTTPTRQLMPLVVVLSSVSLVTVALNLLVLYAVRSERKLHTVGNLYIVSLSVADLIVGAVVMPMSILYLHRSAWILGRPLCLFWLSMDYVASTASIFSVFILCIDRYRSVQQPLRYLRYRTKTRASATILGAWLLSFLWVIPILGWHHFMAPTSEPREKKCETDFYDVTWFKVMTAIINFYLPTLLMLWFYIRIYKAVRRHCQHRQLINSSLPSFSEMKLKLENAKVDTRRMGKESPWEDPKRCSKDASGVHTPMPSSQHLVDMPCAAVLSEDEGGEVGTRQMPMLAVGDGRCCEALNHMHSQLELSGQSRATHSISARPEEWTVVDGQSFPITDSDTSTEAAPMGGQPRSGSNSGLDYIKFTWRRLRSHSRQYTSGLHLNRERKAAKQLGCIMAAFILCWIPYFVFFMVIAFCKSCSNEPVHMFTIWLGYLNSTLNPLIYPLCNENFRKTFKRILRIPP
D(3) dopamine receptor, sequence (P35462 as listed by the source): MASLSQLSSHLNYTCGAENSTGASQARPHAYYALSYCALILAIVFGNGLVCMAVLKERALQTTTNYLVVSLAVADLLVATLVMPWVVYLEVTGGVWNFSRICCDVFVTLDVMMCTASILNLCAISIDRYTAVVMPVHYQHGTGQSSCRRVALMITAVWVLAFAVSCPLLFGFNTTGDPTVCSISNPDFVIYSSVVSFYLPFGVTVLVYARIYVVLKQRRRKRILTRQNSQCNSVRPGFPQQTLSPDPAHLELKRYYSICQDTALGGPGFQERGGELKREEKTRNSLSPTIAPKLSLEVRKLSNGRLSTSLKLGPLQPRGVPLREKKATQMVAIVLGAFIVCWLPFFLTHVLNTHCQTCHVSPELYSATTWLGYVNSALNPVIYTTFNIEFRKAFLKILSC

Ki (Histamine H1 receptor)	Ki (D(3) dopamine receptor)	Ki [1]	SMILES
–	–	1.5 µM	Oc1nc2ccccc2c2ncc(CN3CCN(c4ccccc4Cl)CC3)n12 [3-[4-(2-Chloro-phenyl)-piperazin-1-ylmethyl]-6H-imidazo[1,2-c]quinazolin-5-one]
–	–	> 6.27 µM	COc1ccccc1N1CCN(CC2CN=C3c4ccccc4NC(=O)N32)CC1 (stereo not drawn) [3-[4-(2-Methoxy-phenyl)-piperazin-1-ylmethyl]-2,6-dihydro-3H-imidazo[1,2-c]quinazolin-5-one]
–	–	6.52 µM	COc1ccccc1N1CCN(Cc2cnc3c4ccccc4nc(O)n23)CC1 [3-[4-(2-Methoxy-phenyl)-piperazin-1-ylmethyl]-6H-imidazo[1,2-c]quinazolin-5-one]
–	–	> 10 µM	COc1ccccc1N1CCN(CCn2c(=O)[nH]c3ccccc3c2=O)CC1 [3-{2-[4-(2-Methoxy-phenyl)-piperazin-1-yl]-ethyl}-1H-quinazoline-2,4-dione]

The next lines start with the compound.

SMILES	Ki (Histamine H1 receptor)	Ki (D(3) dopamine receptor)	Ki [1]
COc1ccccc1N1CCN(C[C@H]2CN=C3c4ccccc4N=C(SC)N32)CC1	> 10 µM	> 10 µM	–
COc1ccccc1N1CCN(CC2CN3C(=O)Nc4ccccc4C3=N2)CC1 (stereo not drawn) [2-[4-(2-Methoxy-phenyl)-piperazin-1-ylmethyl]-2,6-dihydro-3H-imidazo[1,2-c]quinazolin-5-one]	–	–	4 µM
COc1ccccc1N1CCN(Cc2cn3c(=O)[nH]c4ccccc4c3n2)CC1 [2-[4-(2-Methoxy-phenyl)-piperazin-1-ylmethyl]-6H-imidazo[1,2-c]quinazolin-5-one]	–	–	0.743 µM
